Reference: ChEMBL document CHEMBL1142728, “Design and optimization of tricyclic phtalimide analogues as novel inhibitors of HIV-1 integrase” (J Med Chem, 2005)

What was measured:
[1] = tested on: Human immunodeficiency virus 1; assay: Log of cytotoxic concentration against human immunodeficiency virus type 1 using cell-based replication assay in MT-4 cells; assay type: functional, MT4
Outline: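 Mock-infected MT4 cells (150 000 cells/mL) get the same compound concentration range and are incubated 3 days at 37 °C, 5% CO2, in parallel with the HIV-infected cultures. Toxicity is scored as reduced GFP reporter expression. CC50/pCC50 come from dose-response curves of percent inhibition.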

[2] = biological target: T1, Human immunodeficiency virus type 1 integrase (Human immunodeficiency virus 1, UniProt Q7ZJM1); assay: Log of inhibitory concentration against human immunodeficiency virus type 1 integrase
T1 sequence (Q7ZJM1 whole entry): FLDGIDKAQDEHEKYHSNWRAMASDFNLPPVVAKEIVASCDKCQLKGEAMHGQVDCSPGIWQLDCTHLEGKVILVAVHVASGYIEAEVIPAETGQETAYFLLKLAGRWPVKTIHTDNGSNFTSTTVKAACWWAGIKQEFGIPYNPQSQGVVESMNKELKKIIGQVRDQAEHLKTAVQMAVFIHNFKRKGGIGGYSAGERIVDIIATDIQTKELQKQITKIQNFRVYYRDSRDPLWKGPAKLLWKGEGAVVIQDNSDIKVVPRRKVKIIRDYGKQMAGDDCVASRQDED
Outline: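 Strand transfer ELISA using recombinant His-tagged HIV-1 integrase expressed in E. coli BL21(DE3). 20 nM biotinylated processed viral DNA substrate is preincubated with 300 nM integrase for 5 min at 37 °C. Serial compound dilutions and 50 nM target DNA are then added in 20 mM Hepes pH 7.5, 25 mM NaCl, 5 mM MnCl2, 2 mM DTT, 50 µg/mL BSA and incubated 2 h at 37 °C. Products are captured on streptavidin plates, detected with anti-FITC peroxidase antibody and read by chemiluminescence.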

[3] = tested on: Human immunodeficiency virus 1; assay: Log of effective concentration against human immunodeficiency virus type 1 using cell-based replication assay in MT-4 cells; assay type: functional, organism-based; conditions: Human immunodeficiency virus 1, MT4
Outline: (§1)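 MT4 cells (150 000 cells/mL) infected with HIV-1/LAI wild type at 200 CCID50, with serial compound concentrations in 384-well format. Replication is read as GFP expression driven by HIV-tat acting on an LTR-GFP reporter. Incubation 3 days at 37 °C, 5% CO2. EC50/pEC50 are taken from dose-response curves of percent inhibition.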

[4] = tested on: Human immunodeficiency virus 1; assay: Effective concentration against human immunodeficiency virus type 1 using cell-based replication assay in MT-4 cells; assay type: functional, organism-based; conditions: Human immunodeficiency virus 1, MT4; outline: as §1
[5] = biological target: T1, Human immunodeficiency virus type 1 integrase; assay: Inhibitory concentration against human immunodeficiency virus type 1 integrase

SMILES: CN1C(=O)c2c(c(O)c3nccnc3c2O)C1=O
- pCC50 [1]: <4.49
- IC50 [2]: 49000 nM
- EC50 [3]: > 32400 nM

SMILES: O=C1c2c(c(O)c3nccnc3c2O)C(=O)N1Cc1cccc(F)c1
- pCC50 [1]: 4.77
- IC50 [2]: 562 nM
- EC50 [3]: 5370 nM

SMILES: Cc1ccc2c(O)c3c(c(O)c2n1)C(=O)N(Cc1cccc(Br)c1)C3=O
- pCC50 [1]: 4.78
- IC50 [2]: 257 nM
- EC50 [3]: 7590 nM

SMILES: O=C1c2c(c(O)c3nccnc3c2O)C(=O)N1Cc1ccc2c(c1)OCO2
- pCC50 [1]: <4.49
- IC50 [2]: 562 nM
- EC50 [3]: 3160 nM

SMILES: COc1ccc(CN2C(=O)c3c(c(O)c4nccnc4c3O)C2=O)c(OC)c1
- pCC50 [1]: 4.77
- IC50 [2]: 427 nM
- EC50 [3]: 13500 nM

SMILES: O=C1c2c(c(O)c3nccnc3c2O)C(=O)N1Cc1ccc(F)cc1
- pCC50 [1]: 4.69
- IC50 [2]: 417 nM
- EC50 [3]: 1550 nM

SMILES: COc1ccc(CN2C(=O)c3c(c(O)c4nccnc4c3O)C2=O)cc1
- pCC50 [1]: 4.64
- IC50 [2]: 562 nM
- EC50 [3]: 3630 nM

SMILES: O=C1c2c(c(O)c3nccnc3c2O)C(=O)N1Cc1cc(F)cc(F)c1
- pCC50 [1]: <4.49
- IC50 [2]: 372 nM
- EC50 [3]: 16600 nM

SMILES: O=S1(=O)CCCCN1c1nc(/C(O)=N/Cc2ccc(F)cc2)c(O)c2ncccc12
- EC95 [4]: 100 nM
- IC50 [5]: 10 nM

SMILES: O=C1c2c(c(O)c3nccnc3c2O)C(=O)N1Cc1ccc(-c2ccccc2)cc1
- pCC50 [1]: 5.47
- IC50 [2]: 1450 nM
- EC50 [3]: 2570 nM

SMILES: O=C1c2c(c(O)c3ccccc3c2O)C(=O)N1Cc1ccc(F)cc1
- pCC50 [1]: 4.59
- IC50 [2]: > 100000 nM
- EC50 [3]: 20000 nM

SMILES: O=C1c2c(c(O)c3nccnc3c2O)C(=O)N1CCc1ccccc1
- pCC50 [1]: 5.23
- IC50 [2]: 2040 nM
- EC50 [3]: 4900 nM

SMILES: O=C1c2c(c(O)c3nccnc3c2O)C(=O)N1Cc1cccc(C(F)(F)F)c1
- pCC50 [1]: 4.77
- IC50 [2]: 427 nM
- EC50 [3]: 9770 nM

SMILES: C[C@H](c1ccccc1)N1C(=O)c2c(c(O)c3nccnc3c2O)C1=O
- pCC50 [1]: 4.76
- IC50 [2]: 1050 nM
- EC50 [3]: 10200 nM

SMILES: O=C1c2c(c(O)c3nnccc3c2O)C(=O)N1Cc1cccc(Br)c1
- pCC50 [1]: <4.49
- IC50 [2]: 3630 nM
- EC50 [3]: 21400 nM

SMILES: O=C1c2c(c(O)c3ncccc3c2O)C(=O)N1Cc1cccc(Br)c1
- pCC50 [1]: 5.21
- IC50 [2]: 380 nM
- EC50 [3]: 3090 nM

SMILES: O=C1c2c(c(O)c3nccnc3c2O)C(=O)N1C1CCNCC1
- pCC50 [1]: <4.49
- IC50 [2]: > 100000 nM
- EC50 [3]: > 32400 nM

SMILES: COc1cccc(CN2C(=O)c3c(c(O)c4nccnc4c3O)C2=O)c1OC
- pCC50 [1]: 4.72
- IC50 [2]: 427 nM
- EC50 [3]: 4900 nM

SMILES: COc1ccccc1CN1C(=O)c2c(c(O)c3nccnc3c2O)C1=O
- pCC50 [1]: 4.81
- IC50 [2]: 813 nM
- EC50 [3]: 3800 nM

SMILES: CC(C)Oc1ccc(Cc2ccccc2)cc1/C(O)=C/C(=O)C(=O)O
- IC50 [5]: 50 nM

SMILES: O=C1c2c(c(O)c3nccnc3c2O)C(=O)N1Cc1cc(Cl)cc(Cl)c1
- pCC50 [1]: 4.72
- IC50 [2]: 186 nM
- EC50 [3]: 724 nM

SMILES: COc1cccc(OC)c1CN1C(=O)c2c(c(O)c3nccnc3c2O)C1=O
- pCC50 [1]: 5.09
- IC50 [2]: 2000 nM
- EC50 [3]: 5370 nM

SMILES: O=C1c2c(c(O)c3nccnc3c2O)C(=O)N1Cc1ccc(F)c(Cl)c1
- pCC50 [1]: 4.7
- IC50 [2]: 178 nM
- EC50 [3]: 3090 nM

SMILES: O=C1c2c(c(O)c3nccnc3c2O)C(=O)N1Cc1ccc(Br)cc1F
- pCC50 [1]: 5.11
- IC50 [2]: 437 nM
- EC50 [3]: 2400 nM

SMILES: O=C1c2c(c(O)c3nccnc3c2O)C(=O)N1CCc1ccc2c(c1)OCO2
- IC50 [2]: 1410 nM
- EC50 [3]: 11000 nM

SMILES: O=C1c2c(c(O)c3nccnc3c2O)C(=O)N1Cc1ccc(Cl)c(Cl)c1
- pCC50 [1]: 5.05
- IC50 [2]: 112 nM
- EC50 [3]: 912 nM

SMILES: O=C1c2c(c(O)c3nccnc3c2O)C(=O)N1c1ccc2c(c1)OCO2
- pCC50 [1]: <4.49
- IC50 [2]: 10000 nM
- EC50 [3]: > 32400 nM

SMILES: O=C1c2c(c(O)c3nccnc3c2O)C(=O)N1Cc1ccccc1Br
- pCC50 [1]: 4.75
- IC50 [2]: 631 nM
- EC50 [3]: 15100 nM

SMILES: O=C1c2c(c(O)c3nccnc3c2O)C(=O)N1Cc1cc(Br)ccc1F
- pCC50 [1]: 5.38
- IC50 [2]: 355 nM
- EC50 [3]: 447 nM

SMILES: O=C1c2c(c(O)c3nccnc3c2O)C(=O)N1Cc1ccncc1
- pCC50 [1]: <4.49
- IC50 [2]: 6760 nM
- EC50 [3]: > 32400 nM

SMILES: O=C(c1ccccc1)N1CCC(N2C(=O)c3c(c(O)c4nccnc4c3O)C2=O)CC1
- pCC50 [1]: <4.49
- IC50 [2]: 2400 nM
- EC50 [3]: > 32400 nM

SMILES: C[C@@H](c1ccccc1)N1C(=O)c2c(c(O)c3nccnc3c2O)C1=O
- pCC50 [1]: 4.81
- IC50 [2]: 2040 nM
- EC50 [3]: 15100 nM

SMILES: O=C1c2c(c(O)c3nccnc3c2O)C(=O)N1Cc1cccc(Br)c1
- pCC50 [1]: 4.49
- IC50 [2]: 209 nM
- EC50 [3]: 7410 nM

SMILES: O=C1c2c(c(O)c3nccnc3c2O)C(=O)N1C1CCCC1
- pCC50 [1]: 4.55
- IC50 [2]: 10500 nM
- EC50 [3]: > 32400 nM

SMILES: Cc1ccc(CN2C(=O)c3c(c(O)c4nccnc4c3O)C2=O)cc1
- pCC50 [1]: 4.86
- IC50 [2]: 1580 nM
- EC50 [3]: 1780 nM

SMILES: O=C1c2c(c(O)c3nccnc3c2O)C(=O)N1Cc1ccc(Cl)cc1
- pCC50 [1]: 5.58
- IC50 [2]: 417 nM
- EC50 [3]: 269 nM

SMILES: O=C1c2c(c(O)c3nccnc3c2O)C(=O)N1Cc1cccc(Cl)c1
- pCC50 [1]: 4.73
- IC50 [2]: 219 nM
- EC50 [3]: 977 nM

SMILES: O=C1c2c(c(O)c3nccnc3c2O)C(=O)N1Cc1ccc(-c2ccccc2F)cc1
- pCC50 [1]: 4.83
- IC50 [2]: 1000 nM
- EC50 [3]: 14800 nM

SMILES: O=C1c2c(c(O)c3nccnc3c2O)C(=O)N1CC1CCCCC1
- pCC50 [1]: 5.19
- IC50 [2]: 2190 nM
- EC50 [3]: 3470 nM

SMILES: O=C1c2c(c(O)c3nccnc3c2O)C(=O)N1Cc1ccc(OC(F)(F)F)cc1
- pCC50 [1]: 5.6
- IC50 [2]: 2040 nM
- EC50 [3]: 1350 nM

SMILES: COc1ccc(OC)c(CN2C(=O)c3c(c(O)c4nccnc4c3O)C2=O)c1
- pCC50 [1]: 4.73
- IC50 [2]: 776 nM
- EC50 [3]: 4790 nM

SMILES: O=C1c2c(c(O)c3nccnc3c2O)C(=O)N1Cc1cccc(-c2ccccc2F)c1
- pCC50 [1]: 4.82
- IC50 [2]: 501 nM
- EC50 [3]: 13200 nM
